The source made the active and inactive calls. The rule behind the calls is not given here.
What was measured:
[1] = biological target: T1, Fatty-acid amide hydrolase 1 (Mus musculus) (UniProt O08914); assay: Inhibition of FAAH in mouse brain assessed as reduction in spectral count at 50 uM treated for 30 mins by ABPP-MudPIT assay relative to control; type: tissue-based
T1 sequence (whole entry): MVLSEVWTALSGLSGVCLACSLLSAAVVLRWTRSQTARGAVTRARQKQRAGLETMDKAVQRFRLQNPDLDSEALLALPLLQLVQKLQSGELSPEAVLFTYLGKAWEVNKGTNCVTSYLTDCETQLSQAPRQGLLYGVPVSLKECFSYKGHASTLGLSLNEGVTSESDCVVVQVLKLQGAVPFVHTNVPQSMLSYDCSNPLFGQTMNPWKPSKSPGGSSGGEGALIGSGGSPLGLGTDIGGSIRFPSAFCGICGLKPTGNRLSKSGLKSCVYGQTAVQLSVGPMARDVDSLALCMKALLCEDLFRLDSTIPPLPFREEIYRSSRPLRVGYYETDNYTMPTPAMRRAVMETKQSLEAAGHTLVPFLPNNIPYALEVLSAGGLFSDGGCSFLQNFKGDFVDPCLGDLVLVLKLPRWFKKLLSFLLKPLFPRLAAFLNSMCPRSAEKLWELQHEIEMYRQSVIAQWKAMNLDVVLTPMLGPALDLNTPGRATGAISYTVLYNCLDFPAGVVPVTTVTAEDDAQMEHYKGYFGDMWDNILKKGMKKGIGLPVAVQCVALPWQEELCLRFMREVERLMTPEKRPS
Summary of the method: (§1)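 Mouse brain proteome was treated with inhibitor at the stated single concentration, or DMSO as control, for 30 min. FP-biotin (5 μM) was then added for 120 min, followed by avidin enrichment and LC-MS (ABPP-MudPIT). Runs were in triplicate. Only hydrolases with >15 average spectral counts in control were quantified. Blockade is the percent reduction in average spectral counts versus DMSO; >60% defined a target.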

[2] = biological target: Diacylglycerol lipase-beta (Homo sapiens, UniProt Q8NCG7); assay: Inhibition of human recombinant DAGLbeta overexpressed in african green monkey COS7 cells; type: cell-based, COS-7
[3] = biological target: Diacylglycerol lipase-alpha (Homo sapiens, UniProt Q9Y4D2); assay: Inhibition of human recombinant DAGLalpha overexpressed in african green monkey COS7 cells; type: cell-based, COS-7
[4] = biological target: T2, Platelet-activating factor acetylhydrolase (Mus musculus) (UniProt Q60963); assay: Inhibition of PLA2g7 in mouse brain by LC-MS analysis; type: tissue-based
T2 sequence (whole entry): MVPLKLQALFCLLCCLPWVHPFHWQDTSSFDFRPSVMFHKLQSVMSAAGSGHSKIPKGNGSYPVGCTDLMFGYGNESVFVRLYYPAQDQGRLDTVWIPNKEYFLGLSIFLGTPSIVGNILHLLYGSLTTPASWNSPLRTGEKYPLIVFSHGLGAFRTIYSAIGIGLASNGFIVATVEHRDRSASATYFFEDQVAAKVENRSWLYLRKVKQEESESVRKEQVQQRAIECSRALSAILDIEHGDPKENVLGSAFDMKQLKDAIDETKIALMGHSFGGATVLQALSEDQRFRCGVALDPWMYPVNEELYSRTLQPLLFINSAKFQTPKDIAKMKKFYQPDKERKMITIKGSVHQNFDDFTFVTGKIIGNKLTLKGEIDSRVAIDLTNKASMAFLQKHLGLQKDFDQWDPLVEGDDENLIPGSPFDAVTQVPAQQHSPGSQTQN

[5] = biological target: Acetylcholinesterase (Mus musculus) (UniProt P21836); assay: Inhibition of AChE in mouse brain by LC-MS analysis; type: tissue-based
[6] = biological target: T3, Phosphatidylserine lipase ABHD16A (Mus musculus) (UniProt Q9Z1Q2); assay: Inhibition of BAT5 in mouse brain assessed as reduction in spectral count at 50 uM treated for 30 mins by ABPP-MudPIT assay relative to control; type: tissue-based; summary of the method: as §1
T3 sequence (whole entry): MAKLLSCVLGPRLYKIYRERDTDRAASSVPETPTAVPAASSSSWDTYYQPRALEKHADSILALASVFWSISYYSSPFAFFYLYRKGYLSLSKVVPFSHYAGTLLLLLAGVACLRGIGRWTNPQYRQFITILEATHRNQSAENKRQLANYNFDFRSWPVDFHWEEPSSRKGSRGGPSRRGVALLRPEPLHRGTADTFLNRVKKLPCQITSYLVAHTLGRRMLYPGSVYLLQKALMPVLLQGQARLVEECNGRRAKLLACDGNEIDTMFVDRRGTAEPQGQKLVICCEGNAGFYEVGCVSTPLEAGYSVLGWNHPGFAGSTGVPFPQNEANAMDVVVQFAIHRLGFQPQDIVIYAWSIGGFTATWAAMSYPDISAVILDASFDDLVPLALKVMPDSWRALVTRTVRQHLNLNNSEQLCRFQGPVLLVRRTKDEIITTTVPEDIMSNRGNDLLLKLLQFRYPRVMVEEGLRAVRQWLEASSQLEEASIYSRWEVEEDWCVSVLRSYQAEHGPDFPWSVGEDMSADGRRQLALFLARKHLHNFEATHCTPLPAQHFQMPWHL

[7] = biological target: T3, Phosphatidylserine lipase ABHD16A (Mus musculus); conditions: Brain, 5 uM

Chain of Diacylglycerol lipase-beta (Q8NCG7 whole entry): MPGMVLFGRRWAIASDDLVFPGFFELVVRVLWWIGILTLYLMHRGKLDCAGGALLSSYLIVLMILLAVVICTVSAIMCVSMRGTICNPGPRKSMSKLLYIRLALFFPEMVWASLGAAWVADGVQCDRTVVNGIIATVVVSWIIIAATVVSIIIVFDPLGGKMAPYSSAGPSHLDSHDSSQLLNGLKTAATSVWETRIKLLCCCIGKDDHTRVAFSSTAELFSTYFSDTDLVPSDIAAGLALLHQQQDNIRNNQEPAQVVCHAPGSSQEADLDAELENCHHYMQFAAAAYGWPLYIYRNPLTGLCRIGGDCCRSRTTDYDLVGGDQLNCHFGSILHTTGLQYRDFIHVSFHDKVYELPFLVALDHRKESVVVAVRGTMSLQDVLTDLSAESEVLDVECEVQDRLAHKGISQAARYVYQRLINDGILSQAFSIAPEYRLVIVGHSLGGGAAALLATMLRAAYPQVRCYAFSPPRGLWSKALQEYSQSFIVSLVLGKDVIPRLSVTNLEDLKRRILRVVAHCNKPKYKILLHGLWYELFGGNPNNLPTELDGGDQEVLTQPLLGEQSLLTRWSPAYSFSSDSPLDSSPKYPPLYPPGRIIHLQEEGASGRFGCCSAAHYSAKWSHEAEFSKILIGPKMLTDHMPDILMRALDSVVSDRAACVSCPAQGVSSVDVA
Chain of Diacylglycerol lipase-alpha (Q9Y4D2 whole entry): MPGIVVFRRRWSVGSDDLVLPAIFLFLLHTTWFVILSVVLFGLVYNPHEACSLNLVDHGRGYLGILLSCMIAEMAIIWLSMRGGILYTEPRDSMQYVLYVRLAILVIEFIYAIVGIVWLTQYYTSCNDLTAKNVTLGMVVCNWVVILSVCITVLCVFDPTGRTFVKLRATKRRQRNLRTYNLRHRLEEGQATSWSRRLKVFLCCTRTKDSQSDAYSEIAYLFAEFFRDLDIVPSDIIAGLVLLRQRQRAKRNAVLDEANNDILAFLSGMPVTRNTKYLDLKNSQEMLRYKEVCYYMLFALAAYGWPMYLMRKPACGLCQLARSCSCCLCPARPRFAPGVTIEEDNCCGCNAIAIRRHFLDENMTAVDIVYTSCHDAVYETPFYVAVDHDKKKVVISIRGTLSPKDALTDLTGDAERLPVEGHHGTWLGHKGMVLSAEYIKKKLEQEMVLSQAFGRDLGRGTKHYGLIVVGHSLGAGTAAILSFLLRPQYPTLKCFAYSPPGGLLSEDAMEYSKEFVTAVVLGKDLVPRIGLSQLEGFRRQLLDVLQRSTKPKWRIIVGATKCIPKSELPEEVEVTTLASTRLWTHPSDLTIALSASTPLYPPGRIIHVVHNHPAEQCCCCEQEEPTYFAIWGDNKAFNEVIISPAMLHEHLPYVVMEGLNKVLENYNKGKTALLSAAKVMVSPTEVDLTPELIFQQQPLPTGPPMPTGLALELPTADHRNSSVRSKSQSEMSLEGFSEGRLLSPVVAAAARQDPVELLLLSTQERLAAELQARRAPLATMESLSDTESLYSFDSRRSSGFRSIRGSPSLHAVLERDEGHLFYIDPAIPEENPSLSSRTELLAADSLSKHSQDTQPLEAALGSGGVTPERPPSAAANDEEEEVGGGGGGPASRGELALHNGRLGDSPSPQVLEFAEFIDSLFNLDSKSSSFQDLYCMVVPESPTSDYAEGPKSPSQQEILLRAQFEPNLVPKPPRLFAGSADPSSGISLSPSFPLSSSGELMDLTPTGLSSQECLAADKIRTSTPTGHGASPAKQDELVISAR
Chain of Acetylcholinesterase (Mus musculus) (P21836 whole entry): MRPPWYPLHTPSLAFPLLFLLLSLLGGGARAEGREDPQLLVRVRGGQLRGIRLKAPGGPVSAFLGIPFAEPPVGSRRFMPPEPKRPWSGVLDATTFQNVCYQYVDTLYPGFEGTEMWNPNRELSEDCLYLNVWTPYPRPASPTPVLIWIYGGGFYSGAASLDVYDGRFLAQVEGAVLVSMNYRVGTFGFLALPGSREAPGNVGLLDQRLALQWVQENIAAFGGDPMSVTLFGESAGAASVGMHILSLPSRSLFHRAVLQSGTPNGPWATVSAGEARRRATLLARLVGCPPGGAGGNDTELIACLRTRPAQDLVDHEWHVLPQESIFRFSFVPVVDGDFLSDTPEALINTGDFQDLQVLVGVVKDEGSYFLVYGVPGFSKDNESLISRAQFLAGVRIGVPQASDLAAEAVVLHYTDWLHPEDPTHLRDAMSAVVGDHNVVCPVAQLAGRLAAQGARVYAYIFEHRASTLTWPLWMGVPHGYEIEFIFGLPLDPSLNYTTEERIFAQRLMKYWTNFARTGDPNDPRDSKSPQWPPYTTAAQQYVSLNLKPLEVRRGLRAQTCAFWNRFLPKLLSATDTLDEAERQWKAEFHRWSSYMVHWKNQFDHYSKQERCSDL

Structure (SMILES)	inhibition [1] [%]	IC50 [2] [nM]	IC50 [3] [nM]	Activity [4]	Activity [5]	inhibition [6] [%]	inhibition [7] [%]
O=C(NCCCCCCNC(=O)ON=C1CCCCC1)ON=C1CCCCC1	> 60	60	60	Active	Active	> 60	
CCCCCCCCCCC[C@@H](C[C@@H]1OC(=O)[C@H]1CCCCCC)OC(=O)[C@H](CC(C)C)NC=O [ORLISTAT]							> 60

Source: ChEMBL document CHEMBL1151781, “Selectivity of inhibitors of endocannabinoid biosynthesis evaluated by activity-based protein profiling” (Bioorg Med Chem Lett, 2008)
